Hits are enriched below; roughly 1.8% of the tested compounds scored in any of these assays.
MT1-MMP act inh – blockers of MT1-MMP proenzyme processing, primary screen, HT1080 RFP-PRO-GFP cells, GFP/RFP fluorescence | GFP/RFP ratio fluorescence, overnight; percent of plate control window, DMSO zero | GFP/RFP ratio change, % at 20 µM | 0.061% of 360,000 active | Matrix metalloproteinase-14 (Homo sapiens), P50281;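 active = GFP/RFP ratio change of at least 30% with cell ATP level not reduced by more than half and red fluorescence within 50% of control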
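Read-out: GFP/RFP fluorescence ratio; Test system: RFP-PRO-GFP reporter HT1080 cells; Compound dosing: single-point 20 µM compound, 1% DMSO; Times: overnight compound exposure at 37 °C.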
eIF4H FP inh – human eIF4H binding inhibitors, primary screen, translation initiation inhibitor project, biochemical, uHTS, fluorescence polarization; Eukaryotic translation initiation factor 4H (Homo sapiens), Q15056; eIF4H fluorescence polarization binding assay; inhibition, % at 35 µM; 0.94% of 290,000 active; AID 2012, 2009;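 note: calls also rest on retests at 20 µM and on dose response follow-up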
PABP1 MLLE inh – inhibitors of PABP1 MLLE–PAM2 peptide binding, primary screen, biochemical, fluorescence polarization, FITC-PAM2, GST-MLLE; 0.36% of 360,000 active; Polyadenylate-binding protein 1 (Homo sapiens), P11940; AID 588489, 2011; inhibition, % at 20 µM; in the data active = inhibition above about 35%, passing the limit was not always enough;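 note: plate controls were DMSO wells with GST-MLLE for no effect and wells lacking GST-MLLE protein for full effect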
PABP FP inh – PABP poly(A) RNA binding inhibitors, primary screen, biochemical, fluorescence polarization, uHTS. AID 2014, 2009. calls only at 35 µM. 1% of 290,000 active;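 note: calls also rest on retests at 20 µM and on dose response follow-up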
SKN-1 inh – suppressors of acrylamide-induced Pgst-4::GFP reporter in worms, primary screen, SKN-1 inhibitor project, whole organism, uHTS, GFP/RFP fluorescence ratio, strain VP596. C. elegans VP596 Pgst-4::GFP/RFP ratio, 24 h. 0.49% of 360,000 active. inhibition, % at 21.8 µM;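 active = interference check ratio from 0.5 to 1.5 plus GFP to RFP signal ratio inhibition reaching or exceeding a fixed threshold, cut at about 30% in these data, passing the limit was not always enough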
Active calls of the source: *; i = inactive; ? = inconclusive; . = no result given; + = active, no number. Unless noted, the rule behind the calls is not given here.

SMILES	MT1-MMP act inh	eIF4H FP inh	PABP1 MLLE inh	PABP FP inh	SKN-1 inh
O=C(Cn1ncc2ccccc2c1=O)Nc1cccc(C(F)(F)F)c1	3	.	11	.	-2
Cn1c(-c2ccc(CN3CCCCC3)o2)nc2ccccc21	-1	-13	5	i	36*
COC(=O)c1[nH]c2ccccc2c1NC(=O)C(C)N1CCOCC1 (stereo unspecified)	-4	1	-15	i	38*
O=C(c1cc2ccccc2o1)N1CCN(c2ncccn2)CC1	0	.	5	.	14
Cc1c(C)c2ccc(OC(C)C(=O)N[C@@H](Cc3c[nH]c4ccccc34)C(=O)O)c(C)c2oc1=O (stereo partly specified)	3	-5	0	i	5
CCOC(=O)c1c(/N=C/c2ccc(O)cc2O)sc2c1CCC2	.	65*	.	+	.
COC(=O)/C=c1/s/c(=C(/C#N)C(=O)N2CCOCC2)n(-c2ccccc2)c1=O	6	-10	27	i	17
CCOC(=O)C1=C(CSc2nc(-c3ccccc3)ccc2C#N)OC(N)=C(C#N)C1c1cccnc1 (stereo unspecified)	-70	?	-12	?	27
Cc1nc(S/C(=C/c2ccc(-c3ccc(C(=O)O)cc3)o2)C(=O)O)n[nH]1	1	75	-18	+	-3
Brc1ccc(OCc2nc(-c3ccccn3)n[nH]2)cc1	2	21	2	i	28*
CC(C)C[C@H]1CNC(=O)C(=O)N1C[C@@H]1CCCN1C[C@H](Cc1ccc(O)cc1)N1C[C@H](Cc2ccccc2)N(CC2CCCCC2)C(=O)C1=O	-3	.	.	.	5
CC(=O)C(C(C)=O)C(c1ccccc1)c1nc2ccccc2[nH]c1=O (stereo unspecified)	-2	-2	4	i	3
O=C(/C=C/c1ccc(O)c(O)c1)O[C@H](Cc1ccc(O)c(O)c1)C(=O)O	.	98*	.	+	.
O=C(CSc1ncnc2ccccc12)Nc1ccc2c(c1)OCO2	1	-5	5	i	-9
Cc1ccc(NC(=S)c2ccc3ccccc3n2)c(C)c1	-1	-3	36*	i	5
Cc1nn(-c2ccc(Cl)cc2)c2sc(C(=O)N3CCN(C(=O)c4ccco4)CC3)cc12	.	-3	.	i	.
O=C(Nc1cccc(S(=O)(=O)C(F)(F)F)c1)[C@@H]1O[C@H](CO)[C@@H](O)[C@H]1O	0	.	-2	.	9
Cc1oc(/N=C/c2ccccc2O)c(C#N)c1C	-1	79*	11	+	2
Cc1cccc(C(=O)NC(=S)NNC(=O)c2ccc(Cl)cc2)c1	3	18	10	i	15
CCn1c(CSc2nnc(-c3cccnc3)n2-c2ccccc2C)nc2cc(C(=O)O)ccc21	.	50	.	i	.
O=C(Nc1ccc2c(c1)CN(C(=O)Nc1ccc(F)cc1)CC2)c1ccccn1	-3	.	11	.	38*
Cc1cc(C)cc(OCC(=O)N/N=C/c2ccco2)c1	2	-7	4	i	1
COc1ccc(Cc2c(-c3cccc(Cl)c3)nc3ccc(Cl)cn23)c(C)c1	-3	.	-38	.	10
CC(=O)c1ccc2c(c1)N(CCCN(C)C)c1ccccc1S2	-13	.	50*	.	16
COC(=O)c1cc(-c2ccccc2)sc1NC(=O)CN1C(=O)c2ccccc2C1=O	6	-8	36*	i	4
SMILES	MT1-MMP act inh	eIF4H FP inh	PABP1 MLLE inh	PABP FP inh	SKN-1 inh
CCc1nc2c(OCc3ccc(OC(F)F)cc3)cccn2c1N(C)C(=O)c1cccs1	-7	.	0	.	19
O=C(O)c1ccc(N2C(=O)c3cccc4c(C(=O)O)ccc(c34)C2=O)cc1	-1	96*	-17	+	22
O=C1SC(c2ccccc2)=N/C1=C/c1ccco1	-18	50*	1	+	10
O=C(COc1ncnc2scc(-c3ccc(F)cc3)c12)NCc1ccco1	0	-6	-18	i	6
Cc1cc2cc(CNC(=O)C3CC3)ccc2n1C	24	81	33	i	40*
CN1C2C=C3C(C#N)=C(N)C(C#N)(C#N)[C@@H](c4cccs4)C3C1CC2 (stereo partly specified)	0	59*	17	+	19
COc1cccc(Oc2ccc(C(F)(F)F)cc2NC(=O)CN2C(=O)NC3(CCCC3)C2=O)c1	3	.	-84	.	21
CN(C)CCCO[C@@H]1[C@H]2OC(C)(C)O[C@H]2O[C@@H]1[C@H](O)CO	6	.	-7	.	44*
FC(F)(F)c1cccc(NC(=S)Nc2cccc(NC(=S)Nc3cccc(C(F)(F)F)c3)n2)c1	5	3	47*	i	6
CCC(=O)Nc1ccc(C(=O)CSc2nnc(-c3ccccc3F)n2C2CC2)cc1	-9	73*	7	i	-2
FC(F)(F)c1cccc(NC(=S)NNC(=S)NCc2ccccc2)c1	10	17	41*	i	13
COc1ccc(C(=O)N[C@H](C(=O)NCCCSc2ccccc2)C(C)C)cc1	-11	.	-1	.	14
C=CCSc1ncc(-c2ccccc2)cn1	6	2	1	i	73*
Cc1ccc(-c2nn(-c3ccccc3)cc2C(=O)O)o1	.	102*	.	+	.
O=C(c1cc2cc([N+](=O)[O-])ccc2oc1=O)n1cccn1	-12	98	0	+	-3
O=C1SC(SCc2ccccc2)=N/C1=C\c1ccco1	-3	85	14	i	14
S=c1nc(-c2sccc2OCc2ccc(Cl)cc2Cl)[nH][nH]1	-1	9	37*	i	10
NS(=O)(=O)c1ccc(N/C=C\C(=O)c2ccc(F)cc2)cc1	2	-4	-14	i	0
Cc1ccc(NC(=O)C2(C)CCN2C(=O)CCC2CCCC2)cc1C (stereo unspecified)	7	.	-2	.	5
O=c1[nH]c(=S)[nH]c2c1C(c1ccc(F)cc1)OC(CCOCc1ccccc1)C2 (stereo unspecified)	5	.	20	.	6
O=C(COC(=O)CCc1c[nH]c(=O)[nH]1)Nc1cccc(Cl)c1	-5	16	39*	i	8

Bioassay records: PubChem BioAssay, Sanford-Burnham Center for Chemical Genomics
